Published values gathered from unrelated publications.
Protocols differ between the studies behind these lines.
Observed: cell growth or viability

The IC50 of `Cc1ccc2nc(-c3ccc(Cl)cc3)[nH]c2c1` is reported as 27.1 µM (MDA-MB-231; MTT; 48 h).
With `COc1cc(OC)c2c(=O)cc(-c3ccc(C(F)(F)F)cc3)oc2c1-c1c(OC)cc(OC)c2c(=O)cc(-c3ccc(C(F)(F)F)cc3)oc12` the IC50 was > 200 µM (HS27; MTT; 24 h).
For `Cc1ccc2c(Cl)cc(Cl)c(O)c2n1`, the IC50 was > 100 µM (BEL-7404; MTT; 48 h).
`CCOc1cc(OCC)cc(C(=O)O[C@@H]2CN3Cc4c(cc5c(c4OC)OCO5)[C@@]24C=C[C@H](OC)C[C@@H]34)c1` has an IC50 of > 10 µM (MRC5; WST-1).
For `COC(=O)CN=c1scc(-c2ccccc2)n1-c1ccc(C)cc1`, the IC50 was 50.3 µM (Panc 04.03; MTT; 72 h).
For `Oc1cccc(-c2nc3ccccc3[nH]2)c1`, the IC50 was > 100 µM (MDA-MB-231; MTT; 48 h).
With `CC(=O)c1cccc(/N=N/c2cc(/C=C/C(=O)O)ccc2O)c1` the IC50 was > 50 µM (A-375; MTT).
The IC50 of `COc1ccnc(-c2cc(OC)ccn2)c1` is reported as > 50 µM (BEL-7404; MTT; 48 h).
`COc1cc(C)cc2oc(-c3cccc(Br)c3)cc(=O)c12` gave an IC50 of 104 µM (HS27; MTT; 24 h).
With `Cc1ccc2nc(-c3ccccc3O)[nH]c2c1` the IC50 was 31.9 µM (MDA-MB-231; MTT; 48 h).
The IC50 of `COC(=O)CN=c1scc(-c2ccccc2)n1-c1ccccc1` is reported as > 100 µM (Panc 04.03; MTT; 72 h).
`COc1cc(C)cc2oc(-c3ccccc3Br)cc(=O)c12` has an IC50 of 130 µM (HS27; MTT).
With `COc1ccc(C[C@H]2CO[C@H](c3ccc(OC)c(OC)c3)[C@H]2COC(=O)C=C(C)C)cc1OC` the IC50 was 34.3 µM (rat VSMC; resazurin; 48 h).
`C#Cc1cccc(Nc2ncnc3cc(OCCOC)c(OCCOC)cc23)c1` has an IC50 of 4.14 µM (A-375; MTT).
For `c1cncc(-c2nc3ccccc3[nH]2)c1`, the IC50 was > 100 µM (MDA-MB-231; MTT; 48 h).
With `Cc1ccc2c(Br)cc(Br)c(O)c2n1` the IC50 was > 150 µM (BEL-7404; MTT; 48 h).
The IC50 of `C=CCn1c(-c2ccc(Cl)cc2)nc2ccccc21` is reported as 73.1 µM (MDA-MB-231; MTT).
With `COC(=O)CN=c1scc(-c2ccccc2)n1-c1ccccc1[N+](=O)[O-]` the IC50 was 22.1 µM (Panc 04.03; MTT; 72 h).
The IC50 of `C/C=C(/C)C(=O)OC[C@H]1[C@@H](Cc2ccc(F)cc2)CO[C@@H]1c1ccc(F)cc1` is reported as 4.7 µM (rat VSMC; resazurin; 48 h).
`COc1cccc2c1C(=O)c1c(O)c3c(c(O)c1C2=O)C[C@@](O)(C(=O)CO)C[C@@H]3O[C@H]1C[C@H](N)[C@H](O)[C@H](C)O1` gave an IC50 of 0.98 µg/mL (LLC-PK11; neutral red; 48 h).
`COc1cc(C)cc2oc(-c3ccccc3)cc(=O)c12` has an IC50 of > 200 µM (HS27; MTT; 24 h).
With `COC(=O)/C=C/C=C/c1ccc2c(c1)OCO2` the IC50 was 250 µM (MRC5; SRB).
`COc1cc(-c2ncn(/C=C\C(=O)OC(C)C)n2)cc(C(F)(F)F)c1` has an IC50 of 0.474 µM (Mono-Mac-1; 72 h).
For `COc1ccc(-c2cc(=O)c3c(OC)cc(C)c(-c4c(C)cc(OC)c5c(=O)cc(-c6ccc(OC)cc6)oc45)c3o2)cc1`, the IC50 was > 200 µM (HS27; MTT; 24 h).
With `COc1cc2nccc(Oc3ccc(NC(=O)C4(C(=O)Nc5ccc(F)cc5)CC4)cc3)c2cc1OC` the IC50 was > 5.91 µM (CMK; trypan blue; 72 h).
The IC50 of `CSc1ccc(-c2nc3ccccc3[nH]2)cc1` is reported as 36.6 µM (MDA-MB-231; MTT; 48 h).
`c1cnc2c(c1)ccc1cccnc12` gave an IC50 of > 50 µM (BEL-7404; MTT; 48 h).
For `COc1ccc(C[C@H]2CO[C@H](c3ccc(OC)c(OC)c3)[C@H]2COC(=O)CC(C)C)cc1OC`, the IC50 was 31 µM (rat VSMC; resazurin; 48 h).
For `Oc1ccc(Nc2nc(-c3ccc(Cl)cc3)cs2)cc1`, the IC50 was > 100 µM (FF2441; MTS; 24 h).
For `COc1cccc(-c2nc3ccccc3[nH]2)c1`, the IC50 was 25.5 µM (MDA-MB-231; MTT; 48 h).
`COc1cc(OC)c2c(=O)cc(-c3ccc(N(C)C)cc3)oc2c1-c1c(OC)cc(OC)c2c(=O)cc(-c3ccc(N(C)C)cc3)oc12` gave an IC50 of > 200 µM (HS27; MTT; 24 h).
The IC50 of `Cc1ccc2nc(-c3ccc(N(C)C)cc3)[nH]c2c1` is reported as 31.5 µM (MDA-MB-231; MTT; 48 h).
`Nc1ccn([C@@H]2O[C@H](CO)[C@@H](O)C2(F)F)c(=O)n1` gave an IC50 of 0.19 µM (Panc 04.03; MTT; 72 h).
The IC50 of `COc1c2ccoc2c(OCC=C(C)C)c2oc(=O)ccc12` is reported as > 100 µM (MRC5; MTT; 72 h).
For `CC(=O)c1cccc(N=Nc2c(C(=O)O)cc(O)c(O)c2O)c1`, the IC50 was 11.9 µM (A-375; MTT).
For `COc1cc(C)c(-c2c(C)cc(OC)c3c(=O)cc(-c4ccc(Br)cc4)oc23)c2oc(-c3ccc(Br)cc3)cc(=O)c12`, the IC50 was > 200 µM (HS27; MTT; 24 h).
`COC(=O)CN=c1scc(-c2ccccc2)n1-c1ccccc1OC` gave an IC50 of 4.2 µM (SiHa; MTT; 72 h).
`COc1cc(C)c(-c2c(C)cc(OC)c3c(=O)cc(-c4ccc(C(F)(F)F)cc4)oc23)c2oc(-c3ccc(C(F)(F)F)cc3)cc(=O)c12` gave an IC50 of > 200 µM (HS27; MTT; 24 h).
For `COC(=O)CN=c1scc(-c2ccccc2)n1-c1ccc(OC)cc1`, the IC50 was 2.32 µM (SiHa; MTT; 72 h).
For `Clc1ccnc2c1ccc1c(Cl)ccnc12`, the IC50 was > 50 µM (BEL-7404; MTT; 48 h).
